INS promoter act – TRM-6 insulin promoter activation. TRM-6 cells, insulin promoter eGFP reporter, imaging; plate-scaled: unstimulated 0, stimulated control 100. activation, % at 2 µM. 0.81% of 130,000 active;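 active = activation at 2 µM above a set limit, confirmed on inspection of the cell images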;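 also: share of cells whose green reporter signal exceeds an intensity cutoff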
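System: human fetal islet-derived TRM-6 cells with tamoxifen-inducible insulin promoter–eGFP reporter; input: seeding density of 1,000 cells per well; buffer or medium: Low-glucose (5.5 mM) medium with tamoxifen; incubation: compound exposure 48 h, 37 °C; measured by: high-content imaging of fixed cells with Hoechst nuclear stain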
Numbers stand for hits; - = inactive. The full list was thinned out, with hits kept by preference.

SMILES	INS promoter act
CCOC(=O)c1sc(NC(=O)c2ccccc2F)c(C(N)=O)c1C	-
COc1ccc(NC(=O)/C=C/c2ccccc2)c([N+](=O)[O-])c1	-
Cc1ccccc1CS(=O)(=O)c1nnc([C@H](Cc2ccccc2)NC(=O)OC(C)(C)C)o1	-
CNC(=S)N(Cc1cccs1)Cc1cc2cc(OC)c(OC)cc2[nH]c1=O	-
CC(C)(C)NC(=O)C(c1ccccn1)N(C(=O)C1CSC(=O)C1)c1ccccc1F (configuration not stated)	-
N#C/C(=C\c1cc([N+](=O)[O-])c(N2CCOCC2)cc1N1CCOCC1)c1nc2ccccc2[nH]1	-
Cc1ccccc1NC(=O)c1cccc(C(F)(F)F)c1	-
Fc1ccc(CSc2nncn2NCc2ccccc2)cc1	427.8
COc1ccc2c(c1)c(C(=O)N/N=C/c1ccc(OC)c(OC)c1)c(C)n2C	-
CC(C)(CO)NC(=O)C(c1ccccc1)c1ccccc1	406
O=C(CN(Cc1cccs1)C(=O)CNS(=O)(=O)c1ccc(F)cc1)NCc1ccco1	171
CC(C)c1ccc2c(c1)C1Cc3ccccc3C1N2 (configuration not stated)	-
CC(C)NC(=O)C1CCCN(S(=O)(=O)c2cccs2)C1 (configuration not stated)	-
CCOC(=O)NCc1ccc(S(=O)(=O)Nc2c(C)cccc2C)cc1	-
CC(C)CC(C(=O)NC(C)(C)C)N(CC1CCCO1)C(=O)c1snc(C(N)=O)c1N (configuration not stated)	-
CCOC(=O)c1c(C)oc2ccc(NS(=O)(=O)c3ccc4c5c(cccc35)C(=O)N4)cc12	506
COC(=O)CCC(=O)NN1C(=O)c2ccccc2C1=O	-
C#CCOC(=O)c1ccc(-n2cncn2)nc1	-
Cc1c(Cl)c(-c2n[nH]c(=S)n2-c2ccccc2)nn1C	-
COC(=O)C1=C(C)N(Cc2ccco2)C(=O)N[C@H]1c1cccc(C(F)(F)F)c1	-
CCOC(=O)COc1ccc(C(=O)NC2CCCCC2)cc1	-
O=C(CSc1ccc(-c2cccc([N+](=O)[O-])c2)nn1)NCc1ccccc1	266
CC1CCN(C(=O)COc2cccc3c2CCN(Cc2ccccc2)C3=O)CC1	-
COc1ccc(C(=O)Nc2c(N)nc(SCC(=O)N3CCCCCC3)[nH]c2=O)cc1OC	-
CC(C)(C)NC(=O)COC(=O)Cc1ccc(Cl)cc1	-
SMILES	INS promoter act
Cc1cccc(C(=O)NCc2nnc3c4ccccc4c(-c4ccccc4)nn23)c1	-
COc1ccc(OC)c(C(=O)COC(=O)CNC(=O)C2CCCCC2)c1	-
O=C(N/N=C1\CC2CC=CC12)c1ccc(O)cc1 (configuration not stated)	407
CCOC(=O)c1cc(C)n(CCc2ccccc2)c1C	-
O=C(CNC(=O)c1ccccc1)OCc1ccc([N+](=O)[O-])cc1	-
Clc1ccc(OCc2nc(-c3ccncc3)no2)c(Cl)c1	-
COc1ccc(-c2noc(CCC(=O)N3CCC(C)CC3)n2)cc1	-
CCOc1ccc(C(=O)Nc2cc(NC(=O)c3ccc(OCC)c(Cl)c3)cc(C(=O)O)c2)cc1Cl	-
CCCCCC(=O)N1CCCC(c2nc(-c3ccc(OC)cc3)no2)C1 (configuration not stated)	77
Cc1ccc(/C=C(\C#N)c2nc3ccccc3[nH]2)s1	-
COc1ccc(NC(=O)CC2C(=O)N(C)C(=S)N2CCc2ccccc2)cc1 (configuration not stated)	-
CN(C)c1ccc(C(=S)N2CCOCC2)cc1	150
CCS(=O)(=O)NCCc1csc(C)n1	-
CC(=O)c1cccc(NC(=O)c2ccc(C)o2)c1	-
O=C(Cc1c2ccccc2nc2ccccc12)c1ccccc1	-
O=C(NC1CCCCC1)C(c1cccs1)N(C(=O)c1ccccn1)c1ccccc1 (configuration not stated)	-
CC(=O)CC(=O)Nc1ccccc1NC(C)=O	-
O=C(c1cnn2c(C(F)F)cc(-c3ccccc3)nc12)N1CCN2CCCC2C1 (configuration not stated)	-
C=CCNC(=S)NS(=O)(=O)c1cccs1	-
O=C(Nc1cccc([N+](=O)[O-])c1)c1ccc2c(c1)OCCO2	-
Cc1ccc(CCNC(=O)CCc2nc3ccccc3[nH]2)cc1	-
C=CCn1c(SCN2C(=O)c3ccccc3C2=O)nc2ccc(Cl)cc2c1=O	-
Cc1nn(Cc2ccc(Cl)cc2Cl)c(C)c1NC(=O)Cn1nc([N+](=O)[O-])c(Cl)c1C	650
COc1ccc(NC(=O)COC(=O)c2ccco2)c([N+](=O)[O-])c1	-
C=C1C(O)C[C@H]2C(=C)CCC3[C@H](OC(=O)[C@]3(O)CO)[C@@H]12 (some centres not stated)	275
SMILES	INS promoter act
COc1cccc(C(C(=O)NC2CCCCC2)N(C(=O)c2ccccn2)c2cccnc2)c1 (configuration not stated)	627
COc1ccccc1NC(=O)N1CCc2[nH]c3ccc(Cl)cc3c2C1	-
CN1CCN(C(=O)C(C(=O)c2ccc(F)cc2)n2ccccc2=O)CC1 (configuration not stated)	-
N#Cc1nn(-c2ccccc2)nc1N1CCCCC1	-
O=c1c2ccccc2c(C=NCCCN2CCOCC2)c(O)n1Cc1ccccc1	-
O=C(O)c1cc(/C=N\O)ccc1OCc1ccccc1	-
CC(C)Cn1c(N)c(C(=O)CSc2ccc3c(c2)OCCO3)c(=O)n(C)c1=O	168
CCOC(=O)N1CCN(/C=C(\C#N)c2nc3ccccc3s2)CC1	-
CC(=O)NC(Cc1c[nH]c2ccccc12)C(=O)OCC(=O)N1CCCCCC1 (configuration not stated)	-
COc1ccc2c(-c3ccccc3)cc(SCC(=O)NC(N)=O)nc2c1	-
O=C(Nc1cc(S(=O)(=O)N2CCCC2)ccc1OCC(F)(F)F)c1ccc(F)cc1	-
CCCCn1c(=O)c(CCC(=O)OCC(=O)NC(=O)NCCC(C)C)nc2ccccc21	-
N#CCCN(Cc1cccnc1)C(=S)Nc1ccc(OC(F)F)cc1	-
CCCCC(=O)NCc1ccc(Cl)cc1	-
COc1ccc(NC(=O)c2sc3nc(Cc4ccccc4)cc(C(F)(F)F)c3c2N)cc1OC	-
O=C(C1CCCCC1)N(Cc1ccccc1)c1ccccn1	-
O=C1CCCC(=O)N1c1ccc(O)cc1	266.7
O=[N+]([O-])c1ccc(OCc2cnc(Cl)s2)cc1	240
CCOc1ccc([N+](=O)[O-])c(N)c1	-
O=C(Nc1ccc(OC(F)(F)C(F)F)c(NC(=O)c2cccc(F)c2)c1)c1cccc(F)c1	-
Cn1c(N)c(C(=O)COC(=O)c2ccc3c(c2)OCCO3)c(=O)n(C)c1=O	-
CCOC(=O)C1C(=O)CC(O)(c2ccccc2)CC1c1ccccc1 (configuration not stated)	143
Cc1cc(C)c(NC(=O)CN2CCN3CCCC3C2)c(C)c1 (configuration not stated)	-
CCCNc1c(F)c(F)c2c(C)c3ccccc3nc2c1F	160
CC(=O)Nc1nc(NC(=O)/C=C/c2ccccc2)n(-c2ccccc2)n1	-
COc1ccc(C2=NO[C@@H]3[C@@H]4C[C@@H]([C@H]5C(=O)N(C)C(=O)[C@@H]45)[C@H]23)cc1	-
CC1CCc2sc(C(=O)N=Nc3c(O)[nH]c4ccccc34)cc2C1 (configuration not stated)	-
CCOC(=O)C1CCCN(S(=O)(=O)c2cccs2)C1 (configuration not stated)	462.5

Source: PubChem BioAssay
